Among the data in ChEMBL document CHEMBL4261655, “Matrix metalloproteinase-12 inhibitors: synthesis, structure-activity relationships and intestinal absorption of novel sugar-based biphenylsulfonamide carboxylates” (Bioorg Med Chem, 2018) are IC50 and solubility values, retold here.

Data set [1] deals with Macrophage metalloelastase (Homo sapiens, UniProt P39900). Kind of data set: Inhibition of recombinant human MMP12 using Mca-Lys-Pro-Leu-Gly-Leu-Dap(Dnp)-Ala-Arg-NH2 as substrate preincubated for 3 hrs followed by substrate addition and measured every 10 secs for 15 mins by fluorescence assay. Summed up:
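Inhibitor at seven concentrations, 3 h at 25 °C; 2 µM final substrate. Fluorescence read at ex 325/em 400 nm. Done in triplicate. IC50 fitted as vi/v0 = 1/(1+[I]/IC50).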

Data set [2] addresses Matrix metalloproteinase-9 (Homo sapiens, UniProt P14780). Kind of data set: Inhibition of recombinant human MMP9 using Mca-Lys-Pro-Leu-Gly-Leu-Dap(Dnp)-Ala-Arg-NH2 as substrate preincubated for 3 hrs followed by substrate addition and measured every 10 secs for 15 mins by fluorescence assay. In short, it runs like this: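 Pro-enzyme activated just before use with 1 mM APMA for 1 h at 37 °C; 1.3 nM final enzyme. Inhibitor at seven concentrations, 3 h at 25 °C; 2 µM final substrate. Fluorescence read at ex 325/em 400 nm. Done in triplicate. IC50 fitted as vi/v0 = 1/(1+[I]/IC50).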

Data set [3] can be described thus: Solubility in water. Format: physicochemical.

Structures are written as SMILES.

A word on the IC50: it is the concentration at which inhibition is half-maximal. In general, solubility refers to the concentration that dissolves in the medium under given conditions. Low values mean a poorly soluble substance, high ones a readily soluble substance.

Chain of Macrophage metalloelastase (P39900 whole entry): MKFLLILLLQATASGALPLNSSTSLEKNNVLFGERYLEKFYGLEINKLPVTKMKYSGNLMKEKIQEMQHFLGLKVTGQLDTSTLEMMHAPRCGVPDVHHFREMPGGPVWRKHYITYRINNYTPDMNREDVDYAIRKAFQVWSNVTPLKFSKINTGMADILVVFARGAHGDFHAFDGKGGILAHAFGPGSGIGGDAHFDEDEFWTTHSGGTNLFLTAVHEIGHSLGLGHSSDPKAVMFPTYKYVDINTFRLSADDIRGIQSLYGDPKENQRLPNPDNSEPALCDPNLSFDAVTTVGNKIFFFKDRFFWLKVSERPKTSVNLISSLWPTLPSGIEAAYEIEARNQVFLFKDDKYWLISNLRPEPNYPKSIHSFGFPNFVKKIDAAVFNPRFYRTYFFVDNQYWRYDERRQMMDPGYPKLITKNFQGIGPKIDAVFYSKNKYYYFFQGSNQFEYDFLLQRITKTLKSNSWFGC
Chain of Matrix metalloproteinase-9 (P14780 whole entry): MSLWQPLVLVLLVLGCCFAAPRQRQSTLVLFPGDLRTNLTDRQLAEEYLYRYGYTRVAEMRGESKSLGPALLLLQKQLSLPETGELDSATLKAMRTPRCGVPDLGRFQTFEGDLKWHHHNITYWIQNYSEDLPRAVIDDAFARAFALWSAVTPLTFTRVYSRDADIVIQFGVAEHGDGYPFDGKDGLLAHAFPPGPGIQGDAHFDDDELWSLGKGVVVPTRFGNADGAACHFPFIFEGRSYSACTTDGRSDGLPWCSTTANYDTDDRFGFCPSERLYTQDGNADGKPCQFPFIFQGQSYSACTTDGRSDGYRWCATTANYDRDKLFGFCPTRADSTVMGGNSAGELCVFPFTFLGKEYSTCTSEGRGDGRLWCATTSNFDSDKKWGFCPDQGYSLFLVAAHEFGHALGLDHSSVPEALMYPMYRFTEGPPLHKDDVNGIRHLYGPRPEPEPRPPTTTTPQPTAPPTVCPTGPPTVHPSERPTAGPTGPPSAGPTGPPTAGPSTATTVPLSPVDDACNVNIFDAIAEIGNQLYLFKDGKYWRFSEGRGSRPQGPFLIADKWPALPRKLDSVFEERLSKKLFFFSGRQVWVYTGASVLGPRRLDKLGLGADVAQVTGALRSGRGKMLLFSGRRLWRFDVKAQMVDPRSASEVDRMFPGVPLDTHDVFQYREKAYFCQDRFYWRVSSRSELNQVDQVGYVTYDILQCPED

As to `CO[C@@H]1O[C@H](CNC(=S)NCCN([C@@H](C(=O)O)C(C)C)S(=O)(=O)c2ccc(-c3ccccc3)cc2)[C@@H](O)[C@H](O)[C@H]1O`, the IC50 in data set [1] turned out to be 65 nM; in data set [2], 520 nM. For the compound `CC(C)[C@H](C(=O)O)N([C@@H]1O[C@H](CO)[C@@H](O)[C@H](O)[C@H]1O)S(=O)(=O)c1ccc(-c2ccccc2)cc1`, the IC50 was 1300 nM in data set [1] and more than 50000 nM in data set [2]. On the same counts, the results for `CC(=O)N[C@@H]1[C@@H](OC(C)=O)[C@H](OC(C)=O)[C@@H](COC(C)=O)O[C@H]1NC(=S)NCCN([C@@H](C(=O)O)C(C)C)S(=O)(=O)c1ccc(-c2ccccc2)cc1` are 18 nM and 1200 nM. On to `CO[C@@H]1O[C@H](CN([C@@H](C(=O)O)C(C)C)S(=O)(=O)c2ccc(-c3ccccc3)cc2)C(O)[C@H](O)C1NC(C)=O` (single isomer, unassigned), for which the IC50 in data set [1] stood at 41 nM; in data set [2] it was 890 nM. As to `CO[C@@H]1O[C@H](CNC(=S)NCCN([C@@H](C(=O)O)C(C)C)S(=O)(=O)c2ccc(-c3ccccc3)cc2)[C@@H](OC(C)=O)[C@H](OC(C)=O)[C@H]1OC(C)=O`, the IC50 in data set [1] was determined as 20 nM; in data set [2], 32 nM. Regarding `CO[C@@H]1O[C@H](CN([C@@H](C(=O)O)C(C)C)S(=O)(=O)c2ccc(-c3ccccc3)cc2)[C@@H](O)[C@H](O)[C@H]1O`, the values for the IC50 in data set [1] and in data set [2] were 51 nM and 2200 nM, respectively. On the same counts, the results for `CC(C)[C@H](C(=O)O)N(CCNC(=S)N[C@@H]1O[C@H](CO)[C@@H](O)[C@H](O)[C@H]1O)S(=O)(=O)c1ccc(-c2ccccc2)cc1` are 98 nM and 1120 nM. For `CC(=O)OC[C@H]1O[C@@H](N([C@@H](C(=O)O)C(C)C)S(=O)(=O)c2ccc(-c3ccccc3)cc2)[C@H](OC(C)=O)[C@@H](OC(C)=O)[C@@H]1OC(C)=O`, the IC50 in data set [1] was found to be 9600 nM. In the case of `CO[C@@H]1O[C@H](CN([C@@H](C(=O)O)C(C)C)S(=O)(=O)c2ccc(-c3ccccc3)cc2)[C@@H](OC(C)=O)[C@H](OC(C)=O)[C@H]1NC(C)=O`, the IC50 came to 83 nM in data set [1] and 1240 nM in data set [2].

With `CC(=O)N[C@@H]1[C@@H](O)[C@H](O)[C@@H](CO)O[C@H]1NC(=S)NCCN([C@@H](C(=O)O)C(C)C)S(=O)(=O)c1ccc(-c2ccccc2)cc1`, the IC50 in data set [1] turned out to be 40 nM; in data set [2] it was 5400 nM. The compound also returned a solubility in data set [3] of more than 5 mM. Consider `CO[C@@H]1O[C@H](CN([C@@H](C(=O)O)C(C)C)S(=O)(=O)c2ccc(-c3ccccc3)cc2)[C@@H](OC(C)=O)[C@H](OC(C)=O)[C@H]1OC(C)=O`, for which the results for the concentration for half-maximal inhibition (IC50) in data set [1] and in data set [2] were 84 nM and 2600 nM, respectively. As for `CC(=O)N[C@@H]1[C@@H](O)[C@H](O)[C@@H](CO)O[C@H]1N([C@@H](C(=O)O)C(C)C)S(=O)(=O)c1ccc(-c2ccccc2)cc1`, in data set [1], the half-inhibitory concentration (IC50) came to 9200 nM.

As for `CC(=O)N[C@@H]1[C@@H](OC(C)=O)[C@H](OC(C)=O)[C@@H](COC(C)=O)O[C@H]1N([C@@H](C(=O)O)C(C)C)S(=O)(=O)c1ccc(-c2ccccc2)cc1`, the IC50 in data set [1] is 40000 nM. Consider `CC(=O)OC[C@H]1O[C@@H](NC(=S)NCCN([C@@H](C(=O)O)C(C)C)S(=O)(=O)c2ccc(-c3ccccc3)cc2)[C@H](OC(C)=O)[C@@H](OC(C)=O)[C@@H]1OC(C)=O`, for which the IC50 in data set [1] came to 19 nM; in data set [2], 880 nM.
